We go through 9 compounds from ChEMBL document CHEMBL2086305 (Eur J Med Chem, 2012).

A short description of data set [1]: Antiplatelet activity against rabbit platelets assessed as inhibition of thrombin-induced platelet aggregation. The following applies: Oryctolagus cuniculus. In kind it is functional, cell-based.
For data set [2], the system named is Rattus norvegicus. In words: Antithrombotic activity in Sprague-Dawley rat venous thrombosis model assessed as thrombus dry weight administered via gastric tube qd for 3 days after 2 hrs of last post dose.
The subject of data set [3] is Platelet. Kind of data set: (§1) Antiplatelet activity against rabbit platelets assessed as inhibition of ADP-induced platelet aggregation. The format is functional, cell-based. As to conditions: Oryctolagus cuniculus.
The nature of data set [4]: as §1. The format is functional, cell-based. As to conditions: Oryctolagus cuniculus.
The subject of data set [5] is Rattus norvegicus. In words: Drug metabolism in Sprague-Dawley rat plasma assessed as dabigatran level at 20 mg/kg, administered via gastric tube after 0.167 hrs. In kind it is ADME, organism-based. Further details: dose 20 mg/kg. The following applies: in vivo, po. In outline: (§2)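 Female Sprague-Dawley rats received 20 mg/kg. Whole blood was collected at 0.167–6 h and mixed with 4% formic acid. Samples were precipitated with acetonitrile and stored at −70 °C.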

For data set [6], the system named is Rattus norvegicus. Kind of data set: Drug metabolism in Sprague-Dawley rat plasma assessed as HTMP level at 20 mg/kg, administered via gastric tube after 1.5 hrs. The format is ADME, organism-based. Further details: dose 20 mg/kg. The following applies: in vivo, po. In outline:
as §2

The test system of data set [7] is Rattus norvegicus. In words: Drug metabolism in Sprague-Dawley rat plasma assessed as dabigatran level at 20 mg/kg, administered via gastric tube after 2 hrs. In kind it is ADME, organism-based. The following applies: in vivo, po. Further details: dose 20 mg/kg. In outline:
as §2

Data set [8] relates to Rattus norvegicus. In words: Drug metabolism in Sprague-Dawley rat plasma assessed as dabigatran level at 20 mg/kg, administered via gastric tube after 4 hrs. As to conditions: in vivo, po. In kind it is ADME, organism-based. Further details: dose 20 mg/kg. The method in brief:
as §2

The test system of data set [9] is Rattus norvegicus. In words: Drug metabolism in Sprague-Dawley rat plasma assessed as HTMP level at 20 mg/kg, administered via gastric tube after 0.167 hrs. In kind it is ADME, organism-based. More on the design: dose 20 mg/kg. The following applies: in vivo, po. The method in brief:
as §2

Data set [10] has as its system Rattus norvegicus. In words: Drug metabolism in Sprague-Dawley rat plasma assessed as dabigatran level at 20 mg/kg, administered via gastric tube after 1 hr. The following applies: in vivo, po. Further details: dose 20 mg/kg. The format is ADME, organism-based. The method in brief:
as §2

Data set [11] has as its system Rattus norvegicus. Kind of data set: Drug metabolism in Sprague-Dawley rat plasma assessed as HTMP level at 20 mg/kg, administered via gastric tube after 0.25 hrs. As to conditions: in vivo, po. Further details: dose 20 mg/kg. The format is ADME, organism-based. In outline: as §2
For data set [12], the system named is Rattus norvegicus. Kind of data set: Drug metabolism in Sprague-Dawley rat plasma assessed as HTMP level at 20 mg/kg, administered via gastric tube after 2 hrs. The format is ADME, organism-based. Further details: dose 20 mg/kg. The following applies: in vivo, po. In outline: as §2
Data set [13] has as its system Rattus norvegicus. Kind of data set: Drug metabolism in Sprague-Dawley rat plasma assessed as HTMP level at 20 mg/kg, administered via gastric tube after 6 hrs. The format is ADME, organism-based. More on the design: dose 20 mg/kg. The following applies: in vivo, po. In outline:
as §2

Data set [14] relates to Rattus norvegicus. In words: Drug metabolism in Sprague-Dawley rat plasma assessed as dabigatran level at 20 mg/kg, administered via gastric tube after 0.5 hrs. In kind it is ADME, organism-based. More on the design: dose 20 mg/kg. The following applies: in vivo, po. In outline: as §2
Data set [15] deals with Rattus norvegicus. Kind of data set: Drug metabolism in Sprague-Dawley rat plasma assessed as HTMP level at 20 mg/kg, administered via gastric tube after 0.5 hrs. In kind it is ADME, organism-based. Further details: dose 20 mg/kg. The following applies: in vivo, po. The method in brief:
as §2

In data set [16] the test system is Rattus norvegicus. In words: Drug metabolism in Sprague-Dawley rat plasma assessed as HTMP level at 20 mg/kg, administered via gastric tube after 4 hrs. The format is ADME, organism-based. Further details: dose 20 mg/kg. As to conditions: in vivo, po. The method in brief:
as §2

Data set [17] concerns Rattus norvegicus. In words: Drug metabolism in Sprague-Dawley rat plasma assessed as dabigatran level at 20 mg/kg, administered via gastric tube after 0.25 hrs. More on the design: dose 20 mg/kg. In kind it is ADME, organism-based. The following applies: in vivo, po. In outline: as §2
For data set [18], the system named is Rattus norvegicus. In words: Drug metabolism in Sprague-Dawley rat plasma assessed as dabigatran level at 20 mg/kg, administered via gastric tube after 6 hrs. The format is ADME, organism-based. Further details: dose 20 mg/kg. As to conditions: in vivo, po. In outline: as §2
The test system of data set [19] is Rattus norvegicus. Kind of data set: Drug metabolism in Sprague-Dawley rat plasma assessed as dabigatran level at 20 mg/kg, administered via gastric tube after 1.5 hrs. The format is ADME, organism-based. More on the design: dose 20 mg/kg. As to conditions: in vivo, po. In outline:
as §2

Data set [20] has as its system Rattus norvegicus. In words: Toxicity in Sprague-Dawley rat assessed as adverse effect at 20 mg/kg, administered via gastric tube. In kind it is organism-based. More on the design: dose 20 mg/kg. As to conditions: in vivo, po.
Data set [21] relates to Rattus norvegicus. Kind of data set: Drug metabolism in Sprague-Dawley rat plasma assessed as HTMP level at 20 mg/kg, administered via gastric tube after 1 hr. The format is ADME, organism-based. Further details: dose 20 mg/kg. As to conditions: in vivo, po. In outline:
as §2

Activity calls are given as the source filed them. No cut-off for these calls is given here.

`Cc1nc(C)c(COC(=O)CCN(C(=O)c2ccc3c(c2)nc(CNc2ccc(/C(N)=N\C(=O)OCc4ccccc4)cc2)n3C)c2ccccn2)nc1C`: the IC50 in data set [1] was 0.292 µM.

Take `CCOC(=O)/N=C(/N)c1ccc(NCc2nc3cc(C(=O)N(CCC(=O)OCc4nc(C)c(C)nc4C)c4ccccn4)ccc3n2C)cc1`: the IC50 in [1] stood at 0.218 µM.

`CCCCCCOC(=O)NC(=N)c1ccc(NCc2nc3cc(C(=O)N(CCC(=O)OCC)c4ccccn4)ccc3n2C)cc1` [DABIGATRAN ETEXILATE]: in data set [2], the ED50 came to 4.4 mg/kg. Also, the IC50 in data set [1] is 0.326 µM. The inhibition result in [3] is “inactive”.

For `CCCCCOC(=O)/N=C(/N)c1ccc(NCc2nc3cc(C(=O)N(CCC(=O)OCc4nc(C)c(C)nc4C)c4ccccn4)ccc3n2C)cc1`, the IC50 in data set [1] stood at 0.0728 µM.

For the compound `Cc1nc(C)c(CO)nc1C`, the 50% effective dose (ED50) in data set [2] turned out to be 42.6 mg/kg. For the same compound, the IC50 in data set [1] worked out at 8410 µM; in data set [4], 1670 µM.

Regarding `Cc1nc(C)c(COC(=O)CCN(C(=O)c2ccc3c(c2)nc(CNc2ccc(/C(N)=N\C(=O)OC(C)(C)C)cc2)n3C)c2ccccn2)nc1C`, the ED50 in data set [2] is 1.8 mg/kg. Also, the IC50 in data set [1] worked out at 0.00313 µM.

Take `Cc1nc(C)c(COC(=O)CCN(C(=O)c2ccc3c(c2)nc(CNc2ccc(/C(N)=N\C(=O)OC(C)C)cc2)n3C)c2ccccn2)nc1C`: in [1], the IC50 worked out at 0.295 µM.

Take `CCCCCCOC(=O)/N=C(/N)c1ccc(NCc2nc3cc(C(=O)N(CCC(=O)OCc4nc(C)c(C)nc4C)c4ccccn4)ccc3n2C)cc1`: the Drug metabolism in data set [5] stood at 109 ng/mL; in data set [6] it was 495 ng/mL; in [7], 152 ng/mL; in [8], 67.3 ng/mL; in data set [9], 423 ng/mL; in data set [10] it was 264 ng/mL. Also, the Drug metabolism in data set [11] was found to be 955 ng/mL; in data set [12], 430 ng/mL; in data set [13], 93.3 ng/mL; in data set [14] it was 252 ng/mL; in data set [15], 1075 ng/mL; in data set [16], 188 ng/mL. Also, the Drug metabolism in data set [17] is 245 ng/mL; in [18], 18.2 ng/mL; in data set [19], 164 ng/mL; in data set [21], 938 ng/mL. For the same compound, the ED50 in [2] was 2.1 mg/kg. In addition, the concentration for half-maximal inhibition (IC50) in [1] turned out to be 0.0381 µM; in [4] it was 4030 µM. Moreover, the Activity entry in data set [20] was “Non-toxic”.

With `COC(=O)/N=C(/N)c1ccc(NCc2nc3cc(C(=O)N(CCC(=O)OCc4nc(C)c(C)nc4C)c4ccccn4)ccc3n2C)cc1`, in data set [1], the IC50 was determined as 0.287 µM.
